Experimental data gathered from unrelated publications.
Each line is one published result; the experiments were not run side by side.
Target: Casein kinase II subunit alpha' (CSNK2A2, Homo sapiens, UniProt P19784)

Nc1ncc(-c2nc(N3CCOCC3)nc(N3CCOCC3)n2)c(C(F)F)n1 — remaining binding (binding, competition with immobilised ligand; 10 µM): 69%
C#Cc1n[nH]c2c(-c3cn([C@@H](C)c4ccccc4)c(=O)[nH]c3=O)cc(F)cc12 — inhibition (enzyme activity, inhibitor; 0.1 µM): 1.5%
Cn1cncc1[C@@](O)(COc1ccc(C#N)cc1-c1ccc(OC(F)(F)F)cc1)c1ccc(C#N)cc1 — remaining binding (cell-free assay, competition with immobilised ligand; 1 µM): 100%
COc1ncccc1-c1cnn2ccc(N3CCN(C(=O)OC(C)C)CC3)nc12 — remaining binding (binding, competition with immobilised ligand; 1 µM): 62%
CN[C@@H]1C[C@H]2O[C@@](C)([C@@H]1OC)n1c3ccccc3c3c4c(c5c6ccccc6n2c5c31)C(=O)NC4 — activity vs control (enzyme activity, inhibitor; 0.5 µM): 66.6%
Cn1cc(-c2cccc(N3CCc4c(sc5c4CC(C)(C)C5)C3=O)c2CO)cc(Nc2ccncn2)c1=O — inhibition (enzyme activity, inhibitor; 1 µM): 4%
Cc1nn(C)cc1-c1nc2c(N3CCN(Cc4ccc(Cl)cc4)CC3)c(Cl)cnc2[nH]1 — remaining binding (binding, competition with immobilised ligand; 1 µM): 67%
Cn1cc(-c2cc(F)cc(N3CCn4c(cc5c4CCCC5)C3=O)c2CO)cc(Nc2ccc(N3CCN(C4COC4)CC3)cn2)c1=O — inhibition (enzyme activity, inhibitor; 0.1 µM): 1%
O=c1[nH]c2ccccc2n1C1CCN(Cc2ccc(-c3[nH]c4cc5ncnc5cc4nc3-c3ccccc3)cc2)CC1 — remaining signal (cell-free assay; 0.5 µM): 101%
C#Cc1n[nH]c2c(-c3cn([C@@H](C)c4ccccn4)c(=O)[nH]c3=O)cc(F)cc12 — inhibition (enzyme activity, inhibitor; 0.1 µM): 3.3%
